Converted amounts (≈) assume the structure as drawn.
Legend:
[1] = AUC (0 to infinity) in BALB/c mouse at 10 mg/kg, po measured upto 24 hrs by LC-MS/MS analysis; format: ADME, organism-based; design: route oral, dose 10 mg/kg, time <=24; details: in vivo
How it was run: (§1)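 Female BALB/c mice, 16−21 g, three per route. Oral dosing at 10 mg/kg as a 5 mg/mL suspension in 0.5% carboxymethyl cellulose. IV dosing at 1 mg/kg as a 1 mg/mL solution in 10% DMSO/50% PEG400/40% water. Blood sampled 15 min to 24 h after oral dosing and 5 min to 24 h after iv. LC/MS/MS quantification in ESI positive mode. Noncompartmental analysis; F = (AUCpo×dose_iv)/(AUCiv×dose_po)×100%.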

[2] = tested on: Mycobacterium tuberculosis; assay: Antitubercular activity against Mycobacterium tuberculosis H37Rv assessed as inhibition of bacterial growth incubated for 7 days by MABA; format: functional; details: Mycobacterium tuberculosis, H37Rv, 168 h, time 7 day; read-out: MIC
How it was run: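 Microplate alamar blue assay. H37Rv or clinical isolates were grown to late log phase in 7H9 broth with glycerol, Tween 80 and ADC, then 2 × 10⁵ CFU added to two-fold dilutions. Final range 32–0.5 μg/mL, lowered to 2–0.016 μg/mL for active compounds. 37 °C, 7 days, then alamar blue 16 h. Fluorescence 530/590 nm. MIC is the lowest concentration giving ≥90% reduction; INH and RFP were controls.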

[3] = Oral bioavailability in BALB/c mouse at 10 mg/kg measured upto 24 hrs by LC-MS/MS analysis; format: ADME, organism-based; details: in vivo; how it was run: as §1
[4] = Elimination half life in BALB/c mouse at 1 mg/kg, iv measured upto 24 hrs by LC-MS/MS analysis; format: ADME, organism-based; details: in vivo, read-out: beta t1/2 (converted); how it was run: as §1
[5] = Tmax in BALB/c mouse at 10 mg/kg, po measured upto 24 hrs by LC-MS/MS analysis; format: ADME, organism-based; details: in vivo; how it was run: as §1
Enterococcus = assay: Antibacterial activity against vancomycin resistant Enterococcus assessed as bacterial growth inhibition after 18 hrs by broth microdilution method; format: functional
[6] = Inhibition of mitochondrial protein synthesis in […] H9C2 cells after 5 days by ELISA; format: functional, cell-based; details: Rattus norvegicus, H9c2, 120 h
How it was run: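 H9C2 cells in DMEM with 10% FBS, glutamine and NEAA, seeded at 1500 cells/well. After 18 h, compounds added at final 200 to 0.03 μM in nine 3-fold steps, then 5 days at 37 °C, 5% CO2. Negative control 0.5% DMSO. Mitochondrial protein synthesis read by MitoBiogenesis In-Cell ELISA; IC50 fitted.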

Staphylococcus aureus = assay: Antibacterial activity against Staphylococcus aureus ATCC 29213 assessed as inhibition of bacterial growth incubated for 18 hrs by broth microdilution method; format: functional
How it was run: (§2)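 Broth microdilution in 96-well plates. Media: cation-adjusted Mueller−Hinton broth for S. aureus, brain heart infusion for VRE, Mueller−Hinton broth for the other strains. Incubated at 37 °C for 18 h, then A600 read. Percent growth inhibition calculated against 1% DMSO vehicle.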

[7] = Metabolic stability in pooled human liver microsomes incubated for 30 mins by LC-MS analysis; format: ADME, Microsome; details: read-out: Stabilty
How it was run: (§3)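 Microsomes from male CD-1 mouse or pooled human, 1 mg/mL protein in 0.05 M phosphate buffer pH 7.4. Compound at final 0.1 μM with DMSO cosolvent. Incubated at 37 °C with 1 mM NADPH, or with buffer in place of NADPH. Sampled at 0 and 30 min and quenched with acetonitrile. LC−MS measurement; substrate remaining at 30 min normalized to time zero.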

[8] = MRT (0 to infinity) in BALB/c mouse at 10 mg/kg, po measured upto 24 hrs by LC-MS/MS analysis; format: ADME, organism-based; details: in vivo; how it was run: as §1
Enterococcus faecium = assay: Antibacterial activity against Enterococcus faecium ATCC 49624 assessed as bacterial growth inhibition after 18 hrs by broth microdilution method; format: functional; how it was run: as §2
[9] = Elimination half life in BALB/c mouse at 10 mg/kg, po measured upto 24 hrs by LC-MS/MS analysis; format: ADME, organism-based; details: in vivo, read-out: beta t1/2 (converted); how it was run: as §1
[10] = AUC (0 to infinity) in BALB/c mouse at 1 mg/kg, iv measured upto 24 hrs by LC-MS/MS analysis; format: ADME, organism-based; design: route intravenous, dose 1 mg/kg, time <=24; details: in vivo; how it was run: as §1
Vero = assay: Cytotoxicity against african green monkey Vero cells after 48 hrs by MTT assay; format: cell-based; details: Chlorocebus sabaeus
How it was run: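 Vero cells grown in RPMI1640 with 10% FBS at 37 °C, 5% CO2. Cells diluted to 4 × 10⁵ cells/mL. Compounds given as three-fold serial dilutions, final 64−0.26 μg/mL, for 48 h at 37 °C. Monolayers washed with warm HBSS, then MTT added for 4 h. Absorbance read at 492 nm.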

[11] = Metabolic stability in CD-1 mouse liver microsomes assessed as substrate remaining in presence of NADPH incubated for 30 mins by LC-MS analysis; format: ADME, Microsome; details: read-out: Stabilty; how it was run: as §3

CC(=O)NC[C@@H]1OC(=O)N2Cc3cc(-c4ccc(C#N)nc4)c(F)cc3O[C@@H]12
AUC(0-inf) [1]: 78700 ng·h/mL | MIC [2]: 0.4 µg/mL (≈ 1.05 µM) | bioavailability [3]: 128% | half-life [4]: 4.08 h | Tmax [5]: 1.33 h | MIC (Enterococcus): 0.25 µg/mL (≈ 0.654 µM) | IC50 [6]: 1630 nM | MIC (Staphylococcus aureus): 0.125 µg/mL (≈ 0.327 µM) | remaining at 0.5 h [7]: 106% | MRT inf [8]: 5.86 h | MIC (Enterococcus faecium): 1 µg/mL (≈ 2.62 µM) | half-life [9]: 3.76 h | AUC(0-inf) [10]: 6160 ng·h/mL | IC50 (Vero): > 64 µg/mL | remaining at 0.5 h [11]: 95.5%

— ChEMBL document CHEMBL4837188, “Identification of Novel Tricyclic Benzo[1,3]oxazinyloxazolidinones as Potent Antibacterial Agents with Excellent Pharmacokinetic Profiles against Drug-Resistant Pathogens” (J Med Chem, 2021)
